# From ChEMBL document CHEMBL3259782, “Synthesis and biological evaluation of chalcones as potential antileishmanial agents” (Eur J Med Chem, 2014)
# pIC50: −log10 of the molar value.
# Columns and labels:
# [1] = Cytotoxicity against African green monkey Vero cells assessed as cell viability after 72 hrs by MTT assay; type: cell-based; details: chlorocebus sabaeus
# Outline: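 Vero cells at 1 x 10^5/mL were exposed to 7 concentrations from 400 µM at 37 °C in CO2 for 72 h. MTT (5 mg/mL in PBS) was then added for 2 h at 37°C. Formazan was dissolved in DMSO and absorbance read at 540 nm. CC50 was estimated and averaged over at least duplicates.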
# Leishmania donovani [2] = test: Antiamastigote activity against amastigote stage of Leishmania donovani MHOM/IN/80/Dd8 expressing luciferase firefly reporter gene infected in mouse J774A1 cells after 72 hrs by luminescence assay; type: functional, organism-based; details: MHOM/IN/80/Dd8, J774.A1, 72 h
# Outline: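 J-774A.1 macrophages were seeded at 4 x 10^4/mL in RPMI-1640 with 10% heat-inactivated FCS at 37 °C, 5% CO2. After 24 h they were infected with stationary-phase luciferase-expressing promastigotes at 4 x 10^5/mL. Uninternalized parasites were washed off after 24 h. Compounds were tested at 7 dilutions from 40 µM for 72 h. Luminescence was read with Steady Glo. IC50 came from four-parameter Hill fitting, averaged over at least duplicates.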
# [3] = (§1) Selectivity index, ratio of CC50 for African green monkey Vero cells to IC50 for promastigote stage of Leishmania donovani MHOM/IN/80/Dd8; type: functional; details: in the assay text read “amastigote stage” for “promastigote stage”
# Outline: (§2)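 SI was calculated as Vero CC50 (MTT, 72 h) divided by IC50 against intracellular amastigotes in J-774A.1 cells (luciferase luminescence, 72 h).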
# Leishmania donovani [4] = test: Antipromastigote activity against Leishmania donovani MHOM/IN/80/Dd8 expressing luciferase firefly reporter gene at 25 uM after 96 hrs by luminescence assay; details: MHOM/IN/80/Dd8, 96 h
# Leishmania donovani [5] = test: Antileishmanial activity against Leishmania donovani MHOM/IN/80/Dd8 infected in golden hamster assessed as inhibition of amastigotes multiplication at 30 mg/kg, po for 5 days treatment started 15 days after infection measured on day 7; type: functional
# Outline: (§3)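 Golden hamsters of both sexes were infected intracardially with 1 x 10^7 amastigotes. A pre-treatment splenic biopsy was taken after 15 days, and only animals with +1 grade infection (5-10 amastigotes/100 spleen cell nuclei) were used, five per compound. Dosing began 2 days after that biopsy and ran on consecutive days. Splenic biopsy on day 7 after the last dose was Giemsa-stained. PI = 100-[(ANAT x 100)/(INAT x TIUC)].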
# Leishmania donovani [6] = test: Antileishmanial activity against Leishmania donovani MHOM/IN/80/Dd8 infected in golden hamster assessed as inhibition of amastigotes multiplication at 50 mg/kg, ip for 5 days treatment started 15 days after infection measured on day 7; type: functional; details: MHOM/IN/80/Dd8, ip, route intraperitoneal; outline: as §3
# Leishmania donovani [7] = test: Antileishmanial activity against Leishmania donovani MHOM/IN/80/Dd8 infected in golden hamster assessed as inhibition of amastigotes multiplication at 100 mg/kg, ip for 5 days treatment started 15 days after infection measured on day 7; type: functional; details: MHOM/IN/80/Dd8, ip, route intraperitoneal; outline: as §3
# Leishmania donovani [8] = test: Antileishmanial activity against Leishmania donovani MHOM/IN/80/Dd8 infected in golden hamster assessed as inhibition of amastigotes multiplication at 50 mg/kg, ip for 10 days treatment started 15 days after infection measured on day 7; type: functional; details: MHOM/IN/80/Dd8, ip, route intraperitoneal; outline: as §3
# Leishmania donovani [9] = test: Antileishmanial activity against Leishmania donovani MHOM/IN/80/Dd8 infected in golden hamster assessed as inhibition of amastigotes multiplication at 40 mg/kg, ip for 5 days treatment started 15 days after infection measured on day 7; type: functional, organism-based; design: dose 40 mg/kg; outline: as §3
# Vero = test: as §1; type: functional; details: in the assay text read “amastigote stage” for “promastigote stage”; outline: as §2
Compound,CC50 at 72 h [1] [µM],pIC50 (Leishmania donovani [2]),Ratio CC50/IC50 [3],inhibition at 25 µM (Leishmania donovani [4]) [%],also measured
CC1(C)C=Cc2c(ccc(C(=O)/C=C/c3cc4ccccc4nc3Cl)c2O)O1,257,4.92,21.2,100,–
CCOc1ccc(/C=C/C(=O)c2ccc3c(c2O)C=CC(C)(C)O3)cc1,215,5.29,42.1,88.9,–
CC(C)=CCOc1ccc(C(=O)/C=C/c2ccc(N(C)C)cc2)cc1,> 400,5.39,>97.6,84.2,–
CCCCCCCCCCCCCCCCOP(=O)([O-])OCC[N+](C)(C)C [MILTEFOSINE],–,–,6.2,100,inhibition in vivo at 30 mg/kg (Leishmania donovani [5]): 98.5%
CC1(C)C=Cc2c(ccc(C(=O)/C=C/c3cc(C=O)ccc3O)c2O)O1,–,< 4.70,–,94.5,–
CC1(C)C=Cc2c(ccc(C(=O)/C=C/c3ccc(Br)cc3)c2O)O1,–,< 4.70,–,100,–
Cc1ccc2nc(Cl)c(/C=C/C(=O)c3ccc4c(c3O)C=CC(C)(C)O4)cc2c1,399,5.28,75.3,99.8,–
CC1(C)C=Cc2c(ccc(C(=O)/C=C/c3cccnc3)c2O)O1,8.6,4.65,0.4,100,–
CC1(C)C=Cc2c(ccc(C(=O)/C=C/c3cnc4ccccc4c3)c2O)O1,–,–,–,62.2,–
CC1(C)C=Cc2c(ccc(C(=O)/C=C/c3ccc(C#N)cc3)c2O)O1,80.2,5.09,9.8,99.6,–
CC1(C)C=Cc2c(ccc(C(=O)/C=C/c3ccc(F)cc3)c2O)O1,158,4.78,9.5,99,–
CCN(CC)CCOc1ccc(/C=C/C(=O)c2ccc3c(c2OCCN(CC)CC)C=CC(C)(C)O3)cc1,325,5.70,162.5,100,inhibition in vivo at 50 mg/kg (Leishmania donovani [6]): 48.5%
CC1(C)C=Cc2c(ccc(C(=O)/C=C/c3ccc([N+](=O)[O-])cc3)c2O)O1,106,5.28,20.4,97.4,–
CC1(C)C=Cc2c(ccc(C(=O)/C=C/c3ccc4ccoc4c3)c2O)O1,–,< 4.70,–,91.2,–
CC1(C)C=Cc2c(ccc(C(=O)/C=C/c3ccc(OCCN4CCCC4)cc3)c2O)O1,–,< 4.70,–,100,–
CC1(C)C=Cc2c(ccc(C(=O)/C=C/c3ccc(OCCN4CCCC4)cc3)c2OCCN2CCCC2)O1,258,5.60,103.2,99.9,–
CC(C)=CCC/C(C)=C/COc1ccc(C(=O)/C=C/c2ccc(O)cc2)cc1,12.9,5.03,1.4,95.2,–
CN(C)c1ccc(/C=C/C(=O)c2ccc3c(c2O)C=CC(C)(C)O3)cc1,> 400,4.70,>20.2,97.1,–
CC1(C)C=Cc2c(ccc(C(=O)/C=C/c3ccc(Cl)c(Cl)c3)c2O)O1,142,4.86,10.2,99.9,–

Compound,CC50 at 72 h [1] [µM],pIC50 (Leishmania donovani [2]),Ratio CC50/IC50 [3],inhibition at 25 µM (Leishmania donovani [4]) [%],also measured
CC1(C)C=Cc2c(ccc(C(=O)/C=C/c3ccc(Cl)cc3)c2O)O1,92.2,4.75,5.1,99.9,–
CC1(C)C=Cc2c(ccc(C(=O)/C=C/c3ccc(F)c(F)c3)c2O)O1,146,4.77,8.6,99.9,–
COc1ccc(/C=C/C(=O)c2ccc(OC/C=C(\C)CCC=C(C)C)cc2)cc1,146,5.51,47.2,93,inhibition in vivo at 100 mg/kg (Leishmania donovani [7]): 75.9%; inhibition in vivo at 50 mg/kg (Leishmania donovani [8]): 83.3%
CC1(C)C=Cc2c(ccc(C(=O)/C=C/c3ccc(OCCN4CCCCC4)cc3)c2O)O1,> 400,4.75,>22.6,100,–
CC(C)=CCC/C(C)=C/CC/C(C)=C/COc1ccc(C(=O)/C=C/c2ccc(N(C)C)cc2)cc1,–,< 4.70,–,76.1,–
CC1(C)C=Cc2c(ccc(C(=O)/C=C/c3ccc(OCCN4CCCCC4)cc3)c2OCCN2CCCCC2)O1,86.5,5.55,30.9,100,–
CC1(C)C=Cc2c(ccc(C(=O)/C=C/c3ccc(Cl)cc3Cl)c2O)O1,131,5.01,13.5,99.9,–
COc1ccc(/C=C/C(=O)c2ccc3c(c2O)C=CC(C)(C)O3)cc1OC,267,4.92,22.4,98.2,–
CC(=O)Nc1ccc(/C=C/C(=O)c2ccc3c(c2O)C=CC(C)(C)O3)cc1,278,5.21,45.6,98.7,–
CCN(CC)CCOc1ccc(/C=C/C(=O)c2ccc3c(c2O)C=CC(C)(C)O3)cc1,341,4.83,22.9,100,–
CC(C)=CCC/C(C)=C/COc1ccc(C(=O)/C=C/c2ccc(OCCN3CCCC3)cc2)cc1,–,–,–,100,–
CN(C)c1ccc(/C=C/C(=O)c2ccc(OCCN3CCCCC3)cc2)cc1,251,5.03,27,99.9,–
CC1(C)C=Cc2c(ccc(C(=O)/C=C/c3ccc(O)cc3)c2O)O1,–,< 4.70,–,70.2,–
sodium stibogluconate,–,–,–,–,inhibition (Leishmania donovani [9]): 89.5%; Ratio CC50/IC50 (Vero): > 8
CCOc1cc(/C=C/C(=O)c2ccc3c(c2O)C=CC(C)(C)O3)ccc1F,185,4.92,15.3,99.9,–
CCOc1ccc(/C=C/C(=O)c2ccc(OCCN3CCCCC3)cc2)cc1,–,< 4.70,–,99.9,–
CC1(C)C=Cc2c(ccc(C(=O)/C=C/c3ccccn3)c2O)O1,20.5,5.70,10.2,99.9,–
O=C(/C=C/c1ccc(OCCN2CCCCC2)cc1)c1ccc(OCCN2CCCCC2)cc1,–,< 4.70,–,99.9,–
